Results published in ChEMBL document CHEMBL1122567, “Conformationally restricted congeners of dopamine derived from octahydrobenzo[g]quinoline and octahydrobenzo[f]quinoline” (J Med Chem, 1984).
Active and inactive are the calls of the source. The calls are words filed in the database; no cut-off is given here.

Experiments:
[1] = test system: Felis catus; test: Compound was evaluated for the inhibition of the cardioaccelerator nerve of the cat at a dose 4 umol/kg (n = 3); format: functional
Summary of the method: (§1)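 Cats were anaesthetised with pentobarbital sodium (30 mg/kg) injected into the thoracic cavity. The right cardioaccelerator nerve was isolated and stimulated through bipolar platinum electrodes at 2 Hz, 2-ms pulses and supramaximal voltage, usually for 30 s. Arterial pressure was recorded from the right femoral artery, and heart rate by cardiotachometer. The highest dose tested was 4 µmol/kg, with n = 3.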

[2] = species: Rattus norvegicus; test: Compound was evaluated for inhibition of binding of [3H]spiroperidol to rat caudate tissue.; format: functional, organism-based
[3] = species: Rattus norvegicus; test: Compound was evaluated for inhibition of binding of [3H]dopamine to rat caudate tissue.; format: functional, organism-based
[4] = test system: Felis catus; test: Compound was evaluated for the inhibition of the cardioaccelerator nerve of the cat at a dose 4 umol/kg; format: functional; summary of the method: as §1
[5] = test system: Felis catus; test: Compound was evaluated for the inhibition of the cardioaccelerator nerve of the cat; I - inactive at a dose 4 umol/kg (n = 3); format: functional, organism-based; summary of the method: as §1

Question: For `CCN1CCC[C@@H]2c3cc(O)cc(O)c3CC[C@H]21`, which ED50 [1] is on record?
Answer: 0.0021 µmol/kg

Question: And the IC50 [2]?
Answer: 2400 nM

Question: What about the IC50 [3] of the same molecule?
Answer: 90 nM

Question: What does the source list for `CCN1CCC[C@H]2c3cc(O)cc(O)c3CC[C@H]21`?
Answer: IC50 [2]: 10000 nM; ED50 [4]: > 4 µmol/kg; IC50 [3]: 430 nM

Question: Which results are given for `CN1CCc2cccc3c2[C@H]1Cc1ccc(O)c(O)c1-3` [APOMORPHINE]?
Answer: ED50 [1]: 0.022 µmol/kg; IC50 [2]: 1100 nM

Question: `CCN1CCC[C@@H]2Cc3c(O)cc(O)cc3C[C@H]21` was tested. Which ED50 [5] did it give?
Answer: inactive

Question: What about the IC50 [2] of the same molecule?
Answer: 32000 nM

Question: And the IC50 [3]?
Answer: 440 nM

Question: How did the IC50 [2] turn out when `Oc1cc(O)c2c(c1)[C@@H]1CCCN[C@H]1CC2` was run?
Answer: 25000 nM

Question: What about the IC50 [3] of the same molecule?
Answer: 1000 nM

Question: `CCCN1CCC[C@@H]2c3cc(O)cc(O)c3CC[C@H]21` was tested. Which ED50 [1] did it give?
Answer: 0.0047 µmol/kg

Question: And the IC50 [2]?
Answer: 1000 nM

Question: And the IC50 [3]?
Answer: 40 nM

Question: `Oc1cc(O)c2c(c1)[C@@H]1CCCN[C@@H]1CC2` was tested. Which IC50 [2] did it give?
Answer: 113000 nM

Question: What about the IC50 [3] of the same molecule?
Answer: 11100 nM

Question: `CCCN1CCC[C@H]2c3cc(O)cc(O)c3CC[C@H]21` was tested. Which IC50 [2] did it give?
Answer: 11000 nM

Question: And the ED50 [4]?
Answer: > 4 µmol/kg

Question: And the IC50 [3]?
Answer: 1700 nM

Question: What does the source list for `CCCN1CCC[C@@H]2Cc3c(O)cc(O)cc3C[C@H]21`?
Answer: ED50 [1]: 1.74 µmol/kg; IC50 [2]: 15000 nM; IC50 [3]: 370 nM

Question: Which results are given for `Oc1cc(O)c2c(c1)C[C@H]1NCCC[C@@H]1C2`?
Answer: ED50 [5]: inactive; IC50 [2]: 264000 nM; IC50 [3]: 12800 nM
